Experimental data reported in the array DNA melting data of Ke et al. (doi:10.1101/2024.01.08.574731).

Key:
[1] = folding enthalpy; higher = less favourable; fluorescence melt of hairpins on a sequencing array, two-state fit; conditions: sodium 0.088 M
Summary of the method: (§1)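 Folding enthalpy and melting temperature were estimated with bootstrapped two-state fits and combined across four replicates by inverse-variance weighting, with fitted temperatures raised by 9.35 °C to match UV melts. The data were Cy3 fluorescence of library hairpins, with annealed Cy3 and quencher oligos, on a sequenced MiSeq flow cell in 50 mM Na-HEPES pH 8.0, 25 mM NaCl, imaged in 2.5 °C steps up to 60 °C and normalised to pre-quench Cy3 and control constructs.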

[2] = melting temperature; fluorescence melt of hairpins on a sequencing array, two-state fit, raised by 9.35 °C to match UV melts; conditions: sodium 0.088 M
Summary of the method: as §1

Sequence	folding enthalpy [1] [kcal/mol]	Tm [2] [°C]
GTCAAACGAAAGTTGAC (((.(((....))))))	-26.5	49.7
GTCAACGAAAGTTCGGAC ((((((....)))..)))	-14	30.5
GTCAACGAAAGTTGAGAC ((((((....)))..)))	-12.2	43.3
GTCAACGAAAGTTTCGAC ((((((....)))..)))	-14.3	26.6
GTCAACGCGAAAGCGGAC (((..(((....))))))	-15.3	42
GTCAACGGAAACGTCGAC (((.(((....))).)))	-33	44.4
GTCAAGAAATTGAC (((((....)))))	-21.6	40.8
GTCAAGCCGAAAGGCGAC (((..(((....))))))	-12.2	45.1
GTCAAGGGAAACCTCGAC (((.(((....))).)))	-19.1	37.5
GTCAAGGGAAACTTTGAC (((((.(....).)))))	-26.4	40.3
GTCACAGCGAAAGCTGAC (((..(((....))))))	-10.4	34.2
GTCACAGGAAACTGTAAC ((.((((....)))).))	-17.3	30.9
GTCACCACGAAAGTGGAC (((..(((....))))))	-7.89	31.1
GTCACCGAAAGGTAGAC ((((((....))).)))	-18.9	51
GTCACCGAAAGGTAGGAC ((((((....)))..)))	-17.2	37.4
GTCACCGAAAGGTGAGAC ((((((....)))..)))	-10.3	48
GTCACCGAAAGGTGCGAC ((((((....)))..)))	-13	58.5
GTCACCGAAAGGTTCGAC ((((((....)))..)))	-14.9	30.3
GTCACCGAAAGGTTGAC ((((((....))).)))	-27	51.4
GTCACCGGAAACGGTGGC (.(((((....))))).)	-29.4	63.5
GTCACGCGAAAGCGCGAC (((.(((....))).)))	-29.6	58.9
GTCACGGAAACGTGAC ((((((....))))))	-34.4	69.2
GTCACGGGAAACCGCGAC (((.(((....))).)))	-30.4	50.8

Sequence	folding enthalpy [1] [kcal/mol]	Tm [2] [°C]
GTCACGTCGAAAGACGAC (((..(((....))))))	-9.85	32.1
GTCACTCCGAAAGGAGAC (((..(((....))))))	-8.95	31.6
GTCACTTCGAAAGAAGAC (((..(((....))))))	-8.67	26.7
GTCAGAGGAAACCCTGAC (((((.(....).)))))	-32.4	43.8
GTCAGAGGAAACTCCAAC ((..(((....)))..))	-4.46	17.2
GTCAGCACGAAAGTGGAC (((..(((....))))))	-18	37.6
GTCAGCGAAAGCTCGAC ((((((....))).)))	-19.8	48
GTCAGCGAAAGCTCTGAC ((((((....)))..)))	-18.5	37.3
GTCAGCGAAAGCTGAGAC ((((((....)))..)))	-8.85	49
GTCAGCGAAAGCTTGAC ((((((....))).)))	-25.6	49.9
GTCAGCGCGAAAGCGGAC (((..(((....))))))	-15.6	46.6
GTCAGCGGAAACGCTGGC (.(((((....))))).)	-24.6	63.7
GTCAGGGGAAACCCTGAC (((((((....)))))))	-41.9	65.1
GTCAGGTCGAAAGACGAC (((..(((....))))))	-16.8	43.1
GTCAGTACGAAAGTAGAC (((..(((....))))))	-17.2	31
GTCAGTGGAAACACTAAC ((.((((....)))).))	-17.4	30.9
GTCAGTGGAAACATTGGC (.((.((....)).)).)	-26.2	30.6
GTCATACCGAAAGGTGAC (((..(((....))))))	-19	43
GTCATACGAAAGTAAGAC (((.(((....))).)))	-25.6	43.5
GTCATACGAAAGTAGAC (((.(((....))))))	-28.2	42.4
GTCATAGGAAACTATGGC (.(((((....))))).)	-29.1	44.6
GTCATCCGAAAGGAGGAC (((.(((....))).)))	-36.3	58.6
GTCATCGAAAGATAAGAC ((((((....)))..)))	-21	31.6

Sequence	folding enthalpy [1] [kcal/mol]	Tm [2] [°C]
GTCATCGAAAGATACGAC ((((((....)))..)))	-20.9	35
GTCATCGAAAGATATGAC ((((((....)))..)))	-20	34.6
GTCATCGAAAGATTCGAC ((((((....)))..)))	-12.3	25.8
GTCATCGCGAAAGCGGAC (((..(((....))))))	-11.1	39.9
GTCATCGGAAACAATGAC (((((.(....).)))))	-28	36.1
GTCATCGGAAACGATAAC ((.((((....)))).))	-19.7	32.2
GTCATGACGAAAGTCGAC (((..(((....))))))	-14.9	38.6
GTCATGCGAAAGCAGAC (((.(((....))))))	-22.4	49.8
GTCATTCGAAAGAAAGAC (((.(((....))).)))	-30.6	38.4
GTCCAACGAAAGTTCGAC (((.(((....))).)))	-27	35.9
GTCCAAGCGAAAGCTGAC (((..(((....))))))	-14.4	41.4
GTCCACACGAAAGTGGAC (((..(((....))))))	-29.9	56.3
GTCCACCCGAAAGGGGAC (((..(((....))))))	-18.5	47
GTCCACCGAAAGGTTGAC (((.(((....))).)))	-29.6	49.3
GTCCACGAAAGTGAGAC ((((((....))).)))	-23.8	52.2
GTCCACGAAAGTGATGAC ((((((....)))..)))	-14.8	39.4
GTCCACGAAAGTGGAGAC ((((((....)))..)))	-9.62	48.7
GTCCACGAAAGTGGCGAC ((((((....)))..)))	-13.4	58.8
GTCCACGAAAGTGTCGAC ((((((....)))..)))	-14	33.8
GTCCACGGAAACATGGAC (((((.(....).)))))	-25.5	43.2
GTCCAGCGAAAGCTGAC (((.(((....))))))	-11.4	46.4
GTCCAGGAAACTGGAC ((((((....))))))	-34	62.4
GTCCATCCGAAAGGAGAC (((..(((....))))))	-14.8	24.8

Sequence	folding enthalpy [1] [kcal/mol]	Tm [2] [°C]
GTCCATGGAAACATGAAC ((.((((....)))).))	-18.5	36.4
GTCCCACGAAAGTGCGAC (((.(((....))).)))	-24.9	46.5
GTCCCACGAAAGTGTGAC (((.(((....))).)))	-33	50.4
GTCCCAGGAAACTAGGAC ((((.((....)).))))	-21.5	35.9
GTCCCCGAAAGGGCCGAC ((((((....)))..)))	-12.1	33
GTCCCCGAAAGGGCGAC ((((((....))).)))	-20.8	52.7
GTCCCCGAAAGGGCTGAC ((((((....)))..)))	-11.7	34.8
GTCCCCGAAAGGGGTGAC ((((((....)))..)))	-8.1	45
GTCCCGCGAAAGCGCGAC (((.(((....))).)))	-21.4	49.5
GTCCCGGGAAACCGAGAC (((.(((....))).)))	-25.8	46.3
GTCCCTCCGAAAGGAGAC (((..(((....))))))	-9.1	26.4
GTCCCTCGAAAGAGGAC (((.(((....))))))	-14	51.3
GTCCCTGGAAACAGAGAC (((.(((....))).)))	-28.4	36.3
GTCCGAGCGAAAGCTGAC (((..(((....))))))	-14.5	37.2
GTCCGCGAAAGCGACGAC ((((((....)))..)))	-14	57.6
GTCCGCGAAAGCGAGGAC ((((((....)))..)))	-21	54.9
GTCCGGGGAAACCCGAAC ((.((((....)))).))	-18.5	44.2
GTCCGGGGAAACCTGGAC ((((.((....)).))))	-36.6	55.5
GTCCGTGGAAACACAGAC (((.(((....))).)))	-28.2	40.5
GTCCGTGGAAACACGGGC (.(((((....))))).)	-24.1	63.8
GTCCTACGAAAGTATGAC (((.(((....))).)))	-32.3	41.9
GTCCTAGAAATAGGAC ((((((....))))))	-36.6	50.6
